pIC50: −log10 of the molar value.
Columns and labels:
[1] = test system: LS174T; assay: Antitumor activity against human LS174T cells xenografted in BALB/C mouse assessed as tumor weight inhibition at 75 mg/kg, bid administered for 10 days measured twice per week; assay type: functional; settings: 240 h, read-out: TGI
In short: (§1)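 Male BALB/c nude mice, 18–20 g, kept under SPF conditions. LS-174T cells at 2.5×10^7 cells/mL were injected s.c. into the right flank, and tumors were grown to about 100 mm3. Mice were randomized, n=6 treated and n=9 vehicle. Oral dosing ran qd or bid for 10 days; vehicle controls got the same volume of solvent. Tumor volume = length×width²/2, measured twice weekly. IR = (control − treated)/control for tumor weight or volume at day 10.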

[2] = Inhibition of Sonic-induced hedgehog signalling in mouse NIH3T3 cells after 48 hrs by Gli-luciferase reporter assay; assay type: cell-based; settings: NIH3T3, 48 h
In short: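 NIH3T3 cells stably carrying a Gli-luciferase reporter were kept in DMEM with 10% FBS and 1 µg/mL puromycin, then seeded at 2×10^4 cells/well overnight at 37 °C. Compounds at 0.05–300 nM (8 concentrations) were added in medium with 0.5% FBS and 0.7 µg/mL Sonic Hh agonist, n=4 wells, for 48 h. Readout was the Firefly/Renilla luciferase ratio in lysates.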

[3] = Cmax in Sprague-Dawley rat at 1 mg/kg, iv by LC/MS/MS analysis; assay type: ADME, organism-based; design: dose 1 mg/kg, route intravenous; settings: in vivo
In short: (§2)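 Male SD rats, 180–240 g, 3 per compound; single dose of 1 mg/kg iv or 5 mg/kg po, dosing volume 5 mL/kg. Blood was sampled from 2 min to 24 h and centrifuged at 4 °C. Plasma underwent protein precipitation, then LC/MS/MS in SRM mode with an internal standard. Parameters were derived by noncompartmental analysis.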

[4] = Cmax in Sprague-Dawley rat at 5 mg/kg, po by LC/MS/MS analysis; assay type: ADME, organism-based; design: dose 5 mg/kg, route oral; settings: in vivo; in short: as §2
[5] = AUC (0 to t) in Sprague-Dawley rat at 1 mg/kg, iv by LC/MS/MS analysis; assay type: ADME, organism-based; settings: in vivo
In short: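 Male SD rats, 3 per compound, 180–240 g, single iv dose at 1 mg/kg, dosing volume 5 mL/kg. Blood sampled at 2, 5, 15, 30 min and 1, 2, 4, 6, 8, 10, 24 h, then centrifuged at 4 °C. Plasma protein-precipitated and analysed by LC/MS/MS in SRM mode with internal standard. AUC(0-t) obtained by noncompartmental analysis.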

[6] = AUC (0 to t) in Sprague-Dawley rat at 5 mg/kg, po by LC/MS/MS analysis; assay type: ADME, organism-based; settings: in vivo; in short: as §2
[7] = Apparent volume of distribution in Sprague-Dawley rat at 1 mg/kg, iv by LC/MS/MS analysis; settings: in vivo
[8] = test system: Rattus norvegicus; assay: Apparent volume of distribution in Sprague-Dawley rat at 5 mg/kg, po by LC/MS/MS analysis; settings: in vivo
[9] = Clearance in Sprague-Dawley rat at 1 mg/kg, iv by LC/MS/MS analysis; assay type: ADME, organism-based; settings: in vivo; in short: as §2
[10] = Clearance in Sprague-Dawley rat at 5 mg/kg, po by LC/MS/MS analysis; assay type: ADME, organism-based; settings: in vivo; in short: as §2
[11] = Mean resident time (0 to t) in Sprague-Dawley rat at 1 mg/kg, iv by LC/MS/MS analysis; assay type: ADME, organism-based; settings: in vivo; in short: as §2
[12] = Mean resident time (0 to t) in Sprague-Dawley rat at 5 mg/kg, po by LC/MS/MS analysis; assay type: ADME, organism-based; settings: in vivo; in short: as §2
[13] = Half life in Sprague-Dawley rat at 1 mg/kg, iv by LC/MS/MS analysis; assay type: ADME, organism-based; settings: in vivo; in short: as §2
[14] = Half life in Sprague-Dawley rat at 5 mg/kg, po by LC/MS/MS analysis; assay type: ADME, organism-based; settings: in vivo; in short: as §2
[15] = Oral bioavailability in Sprague-Dawley rat at 5 mg/kg; assay type: ADME, organism-based; settings: in vivo; in short: as §2
[16] = test system: LS174T; assay: Antiproliferative activity against human LS174T cells after 72 hrs by CellTiter-Glo luminescent cell viability assay; assay type: functional, cell-based
In short: (§3)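 Cells were grown in DMEM with 10% FBS, seeded at a density suited to each line, and left 24 h at 37 °C. Compounds were prepared in DMSO, diluted in medium over a concentration series starting at 100 µM, and applied for 72 h. CellTiter-Glo reagent was added for 30 min at room temperature before reading luminescence. IC50 came from four-parameter curve fitting.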

[17] = Antiproliferative activity against human PC3 cells after 72 hrs by CellTiter-Glo luminescent cell viability assay; assay type: functional, cell-based; settings: PC-3, 72 h; in short: as §3
[18] = Antiproliferative activity against human BxPC3 cells after 72 hrs by CellTiter-Glo luminescent cell viability assay; assay type: functional, cell-based; settings: BXPC-3, 72 h; in short: as §3
[19] = test system: LS174T; assay: Antitumor activity against human LS174T cells xenografted in BALB/C mouse assessed as tumor weight inhibition at 18.75 mg/kg, bid administered for 10 days measured twice per week; assay type: functional; settings: 240 h, read-out: TGI; in short: as §1
[20] = test system: LS174T; assay: Antitumor activity against human LS174T cells xenografted in BALB/C mouse assessed as tumor weight inhibition at 37.5 mg/kg, bid administered for 10 days measured twice per week; assay type: functional; settings: 240 h, read-out: TGI; in short: as §1
[21] = test system: Mus musculus; assay: Toxicity in BALB/C mouse xenografted with human LS174T cells assessed as mortality at 18.75 to 75 mg/kg, bid administered for 10 days; assay type: organism-based; settings: in vivo, 240 h
In short: (§4)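 Male BALB/C nude mice (18–20 g) kept under SPF conditions. LS-174T cells at 2.5×10^7 cells/mL injected subcutaneously into the right flank. Once tumors reached about 100 mm3, mice were randomized to groups of 6 (vehicle group n = 9) and dosed orally once or twice daily for 10 days. Controls received solvent. Body weight and tumor volume were measured twice weekly and deaths recorded.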

[22] = test system: Mus musculus; assay: Toxicity in BALB/C mouse xenografted with human LS174T cells assessed as loss of body weight at 18.75 to 75 mg/kg, bid administered for 10 days measured twice per week; assay type: organism-based; settings: in vivo, 240 h; in short: as §4
[23] = test system: LS174T; assay: Antitumor activity against human LS174T cells xenografted in BALB/C mouse assessed as tumor volume inhibition at 75 mg/kg, bid administered for 10 days measured twice per week; settings: 240 h, read-out: TGI
[24] = test system: LS174T; assay: Antitumor activity against human LS174T cells xenografted in BALB/C mouse assessed as tumor volume inhibition at 18.75 mg/kg, bid administered for 10 days measured twice per week; assay type: functional; settings: 240 h, read-out: TGI; in short: as §1
[25] = test system: LS174T; assay: Antitumor activity against human LS174T cells xenografted in BALB/C mouse assessed as tumor volume inhibition at 37.5 mg/kg, bid administered for 10 days measured twice per week; assay type: functional; settings: 240 h, read-out: TGI; in short: as §1
[26] = test system: LS174T; assay: Potency index, ratio of GDC-0449 IC50 to compound IC50 for human LS174T cells; assay type: functional
[27] = test system: PC-3; assay: Potency index, ratio of GDC-0449 IC50 to compound IC50 for human PC3 cells; assay type: functional
[28] = test system: BXPC-3; assay: Potency index, ratio of GDC-0449 IC50 to compound IC50 for human BxPC3 cells; assay type: functional

Which results are given for `Cc1ccc(CN2CCOCC2)cc1NC(=O)c1ccc(Nc2ncc(F)c(-c3ccc(OC(F)(F)F)cc3)n2)cc1`?
inhibition in vivo at 75 mg/kg [1]: 14.4%; pIC50 [2]: 8.99; Cmax [3]: 1010 ng/mL; Cmax [4]: 494 ng/mL; AUC(0-t) [5]: 2030 ng·h/mL; AUC(0-t) [6]: 4720 ng·h/mL; Vd [7]: 4.67 L/kg; Vd(app) [8]: 12033.24 mL/kg; clearance [9]: 7.75 mL/min/kg; CL/F [10]: 15.5 mL/min/kg; MRT last [11]: 4.85 h; MRT last [12]: 7.42 h; half-life [13]: 419 min; half-life [14]: 545 min; bioavailability [15]: 37.2%; pIC50 [16]: 5.04; pIC50 [17]: 4.94; pIC50 [18]: 4.84; inhibition in vivo at 18.75 mg/kg [19]: 18.4%; inhibition in vivo at 37.5 mg/kg [20]: 17.3%; Activity [21]: Non-toxic; Activity [22]: Non-toxic; inhibition in vivo at 75 mg/kg [23]: 33.1%; inhibition in vivo at 18.75 mg/kg [24]: 34%; inhibition in vivo at 37.5 mg/kg [25]: 34.9%; Ratio IC50 [26]: 5; Ratio IC50 [27]: 5.8; Ratio IC50 [28]: 3
